According to ChEMBL document CHEMBL4840303, “Design, synthesis, biological evaluation and pharmacophore model analysis of novel tetrahydropyrrolo[3,4-c]pyrazol derivatives as potential TRKs inhibitors” (Eur J Med Chem, 2021):

Experiments:
[1] = Stability in human plasma assessed as compound remaining incubated for 10 mins by LC-MS/MS analysis; format: ADME, cell-free; details: read-out: Stability
Procedure, shortened: (§1)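 Pooled frozen human plasma thawed at 37 °C, centrifuged to remove clots, pH adjusted to 7.4 if required. Spiked to 2 µM final (from 100 µM dosing solution), in duplicate, incubated at 37 °C in a water bath. Sampled at 0, 10, 30, 60 and 120 min, quenched with acetonitrile stop solution containing internal standards, centrifuged, and supernatant analysed by LC-MS/MS for percent remaining.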

KM12 [2] = test: Induction of apoptosis in human KM12 cells assessed as necrotic cells at 500 nM measured after 48 hrs by AnnexinV-FITC/PI staining based flowcytometry assay relative to control; format: functional
Procedure, shortened: (§2)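 10^5 cells in Annexin V binding buffer stained with FITC-Annexin V and PI for 10 min at room temperature in the dark, diluted with PBS and analysed by flow cytometry (FITC 494/518 nm, PI 535/617 nm).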

[3] = Stability in human liver microsomes assessed as compound remaining at 100 uM measured after 60 mins by LC-MS/MS analysis; format: ADME, Microsome; details: 1 h
Procedure, shortened: (§3)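 Human liver microsomes diluted to 0.59 mg/mL working solution in 100 mM potassium phosphate, prewarmed 10 min at 37 °C; compound added from a 100 µM working solution. NADPH (in 10 mM MgCl2) added to one plate, buffer instead in no-cofactor control. Incubated at 37 °C, quenched at 5, 15, 30, 45, 60 min, centrifuged, analysed by LC-MS/MS.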

KM12 [4] = test: Induction of apoptosis in human KM12 cells assessed as viable cells at 62.5 nM measured after 48 hrs by AnnexinV-FITC/PI staining based flowcytometry assay relative to control; format: functional; details: read-out: Activity; procedure, shortened: as §2
[5] = Stability in human liver microsomes assessed as compound remaining in presence of NADPH at 100 uM measured after 60 mins by LC-MS/MS analysis; format: ADME, Microsome; details: read-out: Stability; procedure, shortened: as §3
[6] = molecular target: BDNF/NT-3 growth factors receptor (Homo sapiens, UniProt Q16620); test: Inhibition of recombinant His-tagged human TRKB expressed in baculovirus expression system at 1 uM measured by select screen assay relative to control
Procedure, shortened: (§4)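 Single-concentration profiling at 1.0 µM in a 28-kinase SelectScreen panel; percent inhibition reported.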

KM12 [7] = test: Cell cycle arrest in human KM12 cells assessed as accumulation of cells at less G1 phase at 250 nM measured after 48 hrs by AnnexinV-FITC/PI staining based flowcytometry method relative to control; format: functional
[8] = molecular target: Epidermal growth factor receptor (Homo sapiens) (UniProt P00533); test: Inhibition of recombinant GST-tagged human EGFR (668 to 1210) expressed in baculovirus expression system at 1 uM measured by select screen assay relative to control; procedure, shortened: as §4
[9] = Stability in human plasma assessed as compound remaining incubated for 60 mins by LC-MS/MS analysis; format: ADME, cell-free; details: read-out: Stability; procedure, shortened: as §1
KM12 [10] = test: Cell cycle arrest in human KM12 cells assessed as accumulation of cells at greater G1 phase at 125 nM measured after 48 hrs by AnnexinV-FITC/PI staining based flowcytometry method relative to control; format: functional
KM12 [11] = test: Induction of apoptosis in human KM12 cells assessed as early apoptotic cells at 62.5 nM measured after 48 hrs by AnnexinV-FITC/PI staining based flowcytometry assay relative to control; format: functional
Procedure, shortened: (§5)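 They were detached with trypsin, washed twice in PBS, and 10^5 cells were suspended in Annexin V binding buffer. Cells were stained with FITC-Annexin V and PI for 10 min at room temperature in the dark, diluted with PBS and analysed by flow cytometry.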

[12] = Stability in human plasma assessed as compound remaining incubated for 0 mins by LC-MS/MS analysis; format: ADME, cell-free; details: read-out: Stability; procedure, shortened: as §1
[13] = molecular target: Serine/threonine-protein kinase PLK4 (Homo sapiens) (UniProt O00444); test: Inhibition of recombinant GST-tagged human PLK4 expressed in baculovirus expression system at 1 uM measured by select screen assay relative to control; procedure, shortened: as §4
CYP2C9 = CYP2C9 (Homo sapiens, UniProt P11712); test: Inhibition of CYP2C9 in human liver microsomes at 10 uM preincubated for 10 mins followed by addition of NADPH and measured after 15 mins by LC-MS/MS analysis; format: ADME; details: time 25 min
Procedure, shortened: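 Pooled human liver microsomes (0.253 mg/mL) with test compound at 10 µM and probe substrates: phenacetin (CYP1A2), diclofenac (CYP2C9), S-mephenytoin (CYP2C19), dextromethorphan (CYP2D6), midazolam (CYP3A4). 10 min preincubation at 37 °C, NADPH-regenerating system added, 15 min at 37 °C. Stopped with cold acetonitrile containing tolbutamide/labetalol internal standards, centrifuged, supernatant read by LC-MS/MS; % inhibition.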

[14] = Tmax in Sprague dawley rat at 3 mg/kg, po; format: ADME, organism-based; details: in vivo
Procedure, shortened: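 Male/female status not given; SD rats (n = 3 per group) dosed orally at 3 mg/kg as a single dose. Blood taken into heparin tubes at set time points and centrifuged at 4 °C. Plasma levels quantified by LC-MS/MS; noncompartmental parameters fitted.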

[15] = Half life in Sprague dawley rat at 3 mg/kg, po; format: ADME, organism-based; details: in vivo
Procedure, shortened: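 Blood was collected into heparin tubes at specified time points and centrifuged at once (4 °C, 4000 rpm, 20 min). Plasma levels were quantified by LC-MS/MS. Parameters came from noncompartmental analysis.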

KM12 [16] = test: Induction of apoptosis in human KM12 cells assessed as early apoptotic cells at 1000 nM measured after 48 hrs by AnnexinV-FITC/PI staining based flowcytometry assay relative to control; format: functional; procedure, shortened: as §5
[17] = Stability in human plasma assessed as compound remaining incubated for 30 mins by LC-MS/MS analysis; format: ADME, cell-free; details: read-out: Stability; procedure, shortened: as §1
[18] = molecular target: High affinity nerve growth factor receptor (Homo sapiens, UniProt P04629); test: Inhibition of recombinant His-tagged human TRKA expressed in baculovirus expression system at 1 uM measured by select screen assay relative to control; procedure, shortened: as §4
[19] = molecular target: NT-3 growth factor receptor (Homo sapiens, UniProt Q16288); test: Inhibition of N-terminal GST-tagged human TRKC (456 to 825 residues) expressed in Sf21 using TK as substrate in presence of ATP measured after 40 mins by HTRF assay
KM12 [20] = test: Cell cycle arrest in human KM12 cells assessed as accumulation of cells at G2 phase at 1000 nM measured after 48 hrs by AnnexinV-FITC/PI staining based flowcytometry method relative to control; format: functional
KM12 [21] = test: Cell cycle arrest in human KM12 cells assessed as accumulation of cells at less G1 phase at 125 nM measured after 48 hrs by AnnexinV-FITC/PI staining based flowcytometry method relative to control; format: functional
[22] = Stability in human plasma assessed as compound remaining incubated for 120 mins by LC-MS/MS analysis; format: ADME, cell-free; details: read-out: Stability; procedure, shortened: as §1
[23] = Stability in human liver microsomes assessed as half life at 100 uM measured after 60 mins by LC-MS/MS analysis; format: ADME, Microsome; details: 1 h; procedure, shortened: as §3
KM12 [24] = test: cells; details: Homo sapiens, KM12, 72 h

Chain of High affinity nerve growth factor receptor (P04629 33-796 limits assumed): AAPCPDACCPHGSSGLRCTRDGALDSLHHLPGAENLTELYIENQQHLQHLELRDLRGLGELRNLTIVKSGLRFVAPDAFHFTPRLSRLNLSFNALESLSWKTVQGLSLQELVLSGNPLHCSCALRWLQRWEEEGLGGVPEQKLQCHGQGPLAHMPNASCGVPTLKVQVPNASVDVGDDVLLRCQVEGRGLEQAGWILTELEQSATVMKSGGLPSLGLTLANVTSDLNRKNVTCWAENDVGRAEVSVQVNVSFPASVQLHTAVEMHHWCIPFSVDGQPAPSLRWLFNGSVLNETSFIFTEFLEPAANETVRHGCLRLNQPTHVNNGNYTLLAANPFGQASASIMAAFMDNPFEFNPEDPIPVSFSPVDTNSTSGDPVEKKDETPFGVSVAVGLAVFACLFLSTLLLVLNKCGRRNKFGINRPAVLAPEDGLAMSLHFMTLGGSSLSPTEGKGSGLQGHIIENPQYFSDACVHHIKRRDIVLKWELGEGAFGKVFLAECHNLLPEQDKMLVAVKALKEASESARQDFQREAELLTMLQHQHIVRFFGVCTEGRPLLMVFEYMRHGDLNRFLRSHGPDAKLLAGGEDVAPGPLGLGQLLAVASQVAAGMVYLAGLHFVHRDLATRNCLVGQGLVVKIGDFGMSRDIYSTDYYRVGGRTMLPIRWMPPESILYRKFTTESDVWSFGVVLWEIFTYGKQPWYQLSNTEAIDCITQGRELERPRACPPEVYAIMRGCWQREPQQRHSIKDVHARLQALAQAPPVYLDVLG
Chain of BDNF/NT-3 growth factors receptor (Q16620 32-822 limits assumed): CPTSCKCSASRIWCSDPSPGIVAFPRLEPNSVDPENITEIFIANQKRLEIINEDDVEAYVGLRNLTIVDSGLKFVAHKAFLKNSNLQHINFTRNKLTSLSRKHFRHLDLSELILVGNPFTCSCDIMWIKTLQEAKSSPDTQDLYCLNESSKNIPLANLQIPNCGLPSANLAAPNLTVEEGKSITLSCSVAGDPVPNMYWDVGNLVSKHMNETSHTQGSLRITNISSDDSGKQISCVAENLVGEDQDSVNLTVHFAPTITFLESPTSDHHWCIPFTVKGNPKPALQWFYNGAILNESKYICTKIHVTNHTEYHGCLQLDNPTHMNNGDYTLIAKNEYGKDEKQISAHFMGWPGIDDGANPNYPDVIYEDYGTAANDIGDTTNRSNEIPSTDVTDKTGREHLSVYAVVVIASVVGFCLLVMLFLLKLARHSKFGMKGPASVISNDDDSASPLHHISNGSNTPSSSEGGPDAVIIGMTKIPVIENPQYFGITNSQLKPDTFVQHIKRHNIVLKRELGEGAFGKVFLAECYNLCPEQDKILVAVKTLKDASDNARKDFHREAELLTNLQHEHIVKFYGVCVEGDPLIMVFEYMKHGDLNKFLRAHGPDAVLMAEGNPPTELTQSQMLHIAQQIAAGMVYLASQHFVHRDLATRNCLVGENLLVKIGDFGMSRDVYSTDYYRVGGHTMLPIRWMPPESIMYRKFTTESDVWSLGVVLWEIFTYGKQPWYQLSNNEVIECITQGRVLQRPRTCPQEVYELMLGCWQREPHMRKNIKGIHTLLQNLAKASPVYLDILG
Chain of CYP2C9 (P11712 whole entry): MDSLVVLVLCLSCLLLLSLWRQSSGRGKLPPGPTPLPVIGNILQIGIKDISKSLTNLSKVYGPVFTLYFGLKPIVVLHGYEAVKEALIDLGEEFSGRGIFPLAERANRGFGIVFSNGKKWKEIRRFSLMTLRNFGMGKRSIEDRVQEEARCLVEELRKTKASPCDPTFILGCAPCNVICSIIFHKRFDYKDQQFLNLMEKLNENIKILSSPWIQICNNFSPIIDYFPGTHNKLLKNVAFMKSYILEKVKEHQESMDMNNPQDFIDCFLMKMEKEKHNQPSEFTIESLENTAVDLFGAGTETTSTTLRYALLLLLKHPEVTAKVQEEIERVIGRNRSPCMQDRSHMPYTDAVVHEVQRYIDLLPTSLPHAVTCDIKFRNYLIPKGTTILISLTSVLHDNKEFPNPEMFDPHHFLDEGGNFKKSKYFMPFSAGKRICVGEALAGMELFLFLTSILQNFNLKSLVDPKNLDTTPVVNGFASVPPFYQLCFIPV
Chain of NT-3 growth factor receptor (Q16288 whole entry, the tested form may be a part): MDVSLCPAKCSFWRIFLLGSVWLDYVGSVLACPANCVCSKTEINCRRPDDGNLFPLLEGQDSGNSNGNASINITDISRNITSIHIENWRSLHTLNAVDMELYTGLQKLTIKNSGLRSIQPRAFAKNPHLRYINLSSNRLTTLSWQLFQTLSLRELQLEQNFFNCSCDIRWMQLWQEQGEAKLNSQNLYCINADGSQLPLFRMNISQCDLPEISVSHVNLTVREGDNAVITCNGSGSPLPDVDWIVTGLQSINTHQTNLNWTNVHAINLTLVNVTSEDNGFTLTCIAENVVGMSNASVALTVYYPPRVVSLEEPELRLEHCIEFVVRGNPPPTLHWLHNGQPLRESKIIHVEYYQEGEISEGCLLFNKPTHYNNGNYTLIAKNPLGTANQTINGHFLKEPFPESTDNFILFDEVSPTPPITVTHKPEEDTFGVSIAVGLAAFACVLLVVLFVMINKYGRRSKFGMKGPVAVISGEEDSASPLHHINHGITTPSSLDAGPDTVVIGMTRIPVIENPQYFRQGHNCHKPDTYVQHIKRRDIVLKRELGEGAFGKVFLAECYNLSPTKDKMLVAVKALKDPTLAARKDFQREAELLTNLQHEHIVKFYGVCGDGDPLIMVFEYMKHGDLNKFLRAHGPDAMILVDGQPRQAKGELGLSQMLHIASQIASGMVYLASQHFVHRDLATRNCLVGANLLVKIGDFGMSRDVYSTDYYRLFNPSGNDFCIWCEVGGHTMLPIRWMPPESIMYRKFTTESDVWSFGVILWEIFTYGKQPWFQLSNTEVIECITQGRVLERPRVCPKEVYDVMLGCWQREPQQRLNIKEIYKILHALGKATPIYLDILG
Chain of Epidermal growth factor receptor (Homo sapiens) (P00533 whole entry): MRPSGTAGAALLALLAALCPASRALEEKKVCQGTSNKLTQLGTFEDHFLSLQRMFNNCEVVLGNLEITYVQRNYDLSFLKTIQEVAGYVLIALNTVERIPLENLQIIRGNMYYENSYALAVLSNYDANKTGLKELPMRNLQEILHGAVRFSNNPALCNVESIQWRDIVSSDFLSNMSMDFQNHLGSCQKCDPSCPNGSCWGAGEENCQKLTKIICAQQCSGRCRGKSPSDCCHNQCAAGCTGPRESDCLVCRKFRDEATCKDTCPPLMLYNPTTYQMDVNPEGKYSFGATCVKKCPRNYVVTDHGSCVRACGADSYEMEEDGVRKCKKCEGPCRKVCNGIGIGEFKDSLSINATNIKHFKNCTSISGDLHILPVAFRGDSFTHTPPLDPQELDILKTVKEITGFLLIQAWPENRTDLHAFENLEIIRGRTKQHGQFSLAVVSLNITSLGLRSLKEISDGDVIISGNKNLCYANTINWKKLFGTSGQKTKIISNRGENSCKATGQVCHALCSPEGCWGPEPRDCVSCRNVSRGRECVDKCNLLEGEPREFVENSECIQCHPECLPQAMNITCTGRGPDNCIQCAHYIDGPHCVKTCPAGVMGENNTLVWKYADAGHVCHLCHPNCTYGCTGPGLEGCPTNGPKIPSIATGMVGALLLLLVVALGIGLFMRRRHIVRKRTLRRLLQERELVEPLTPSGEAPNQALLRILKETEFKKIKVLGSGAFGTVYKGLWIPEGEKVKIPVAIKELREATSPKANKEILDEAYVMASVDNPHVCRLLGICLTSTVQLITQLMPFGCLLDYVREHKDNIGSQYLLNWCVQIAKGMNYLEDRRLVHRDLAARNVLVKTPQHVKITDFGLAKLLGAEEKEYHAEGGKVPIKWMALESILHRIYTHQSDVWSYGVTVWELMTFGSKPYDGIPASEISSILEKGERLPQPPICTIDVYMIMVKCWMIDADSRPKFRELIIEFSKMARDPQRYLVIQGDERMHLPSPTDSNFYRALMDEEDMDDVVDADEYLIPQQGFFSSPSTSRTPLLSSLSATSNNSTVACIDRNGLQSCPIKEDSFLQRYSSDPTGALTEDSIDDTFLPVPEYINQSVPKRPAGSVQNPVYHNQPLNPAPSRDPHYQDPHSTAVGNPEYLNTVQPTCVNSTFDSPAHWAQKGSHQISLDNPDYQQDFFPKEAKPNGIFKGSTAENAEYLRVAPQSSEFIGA
Chain of Serine/threonine-protein kinase PLK4 (Homo sapiens) (O00444 whole entry): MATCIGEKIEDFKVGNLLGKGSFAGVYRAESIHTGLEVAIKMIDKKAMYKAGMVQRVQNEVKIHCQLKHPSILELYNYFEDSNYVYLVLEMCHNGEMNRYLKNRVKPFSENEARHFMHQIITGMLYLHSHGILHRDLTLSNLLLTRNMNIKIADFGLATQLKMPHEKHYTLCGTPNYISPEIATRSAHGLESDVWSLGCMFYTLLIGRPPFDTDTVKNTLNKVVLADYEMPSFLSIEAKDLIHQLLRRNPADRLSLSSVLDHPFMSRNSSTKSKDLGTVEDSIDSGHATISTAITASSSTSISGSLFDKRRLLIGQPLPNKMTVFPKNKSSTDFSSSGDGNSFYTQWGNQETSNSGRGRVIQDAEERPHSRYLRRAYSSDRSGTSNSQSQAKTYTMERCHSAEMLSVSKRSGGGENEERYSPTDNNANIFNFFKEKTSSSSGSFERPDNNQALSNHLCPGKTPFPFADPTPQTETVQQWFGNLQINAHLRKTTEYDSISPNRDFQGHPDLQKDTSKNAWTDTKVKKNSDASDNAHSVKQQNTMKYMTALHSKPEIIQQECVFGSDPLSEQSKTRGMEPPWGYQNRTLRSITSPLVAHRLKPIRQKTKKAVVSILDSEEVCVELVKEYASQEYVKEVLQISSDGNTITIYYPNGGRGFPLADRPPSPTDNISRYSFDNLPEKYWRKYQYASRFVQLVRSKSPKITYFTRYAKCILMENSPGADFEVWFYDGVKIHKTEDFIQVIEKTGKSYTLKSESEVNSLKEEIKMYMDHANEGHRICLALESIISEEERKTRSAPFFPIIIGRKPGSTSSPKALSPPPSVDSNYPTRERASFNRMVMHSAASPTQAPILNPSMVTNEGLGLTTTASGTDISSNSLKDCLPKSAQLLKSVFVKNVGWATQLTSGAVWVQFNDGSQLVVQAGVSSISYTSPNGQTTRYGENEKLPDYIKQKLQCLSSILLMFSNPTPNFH

Work on CN1CCN(c2ccc(C(=O)Nc3n[nH]c4c3CN(Cc3cc(F)cc(F)c3)C4(C)C)cc2)CC1 yielded a remaining at 10 min [1] of 96.8%, an Activity (KM12 [2]) of 0.06% and a Stability [3] of 90.9%. For the same compound, the viability at 0.0625 µM (KM12 [4]) was 70.5%, the remaining at 1 h, 100 µM [5] was 22.4% and the inhibition [6] was 100%. The Activity (KM12 [7]) was 5.86%, the inhibition [8] was 4% and the remaining at 1 h [9] was 99.2%. For the same compound, the Activity (KM12 [10]) was 2.45%, the Activity (KM12 [11]) was 19.55% and the remaining at 0 h [12] was 100%. It also gave an inhibition [13] of 0%, an inhibition at 0.25 h, 10 µM (CYP2C9) of 16% and a Tmax [14] of 1.67 h. For the same compound, the half-life [15] was 1.89 h, the Activity (KM12 [16]) was 36.3% and the remaining at 0.5 h [17] was 95.7%. For the same compound, the inhibition [18] was 102%, the IC50 [19] was 11 nM and the Activity (KM12 [20]) was 8.92%. For the same compound, the Activity (KM12 [21]) was 7.36%, the remaining at 2 h [22] was 101% and the t1/2 [23] was 0.493 h. The IC50 (KM12 [24]) was 82 nM.
